Laboratory results: ChEMBL document CHEMBL2311289, “Novel 2-aminooctahydrocyclopentalene-3a-carboxamides as potent CCR2 antagonists” (Bioorg Med Chem Lett, 2013)

Columns and labels:
[1] = biological target: C-C chemokine receptor type 2 (Homo sapiens, UniProt P41597); assay: Binding affinity to human CCR2
[2] = AUC in dog at 10 mg/kg, po; format: ADME, organism-based, Canis lupus familiaris; parameters: dose 10 mg/kg, route oral; details: plasma
Method in brief: (§1)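 Dog pharmacokinetics: oral dosing at 10 mpk in 0.5% methocel and intravenous dosing at 2 mpk in 20% HPbCD. Readouts were systemic clearance, Vdss, oral t1/2 and oral AUC.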

[3] = Oral bioavailability in dog at 10 mg/kg; format: ADME, organism-based, Canis lupus familiaris; details: in vivo
[4] = Half life in dog at 10 mg/kg, po; format: ADME, organism-based, Canis lupus familiaris; parameters: dose 10 mg/kg, route oral; details: in vivo; method in brief: as §1
[5] = Volume of distribution at steady state in dog at 10 mg/kg, po and 2 mg/kg iv; format: ADME, organism-based, Canis lupus familiaris; details: in vivo, read-out: Vdss; method in brief: as §1
[6] = Clearance in dog at 10 mg/kg, po and 2 mg/kg iv; format: ADME, organism-based, Canis lupus familiaris; details: in vivo; method in brief: as §1
Mus musculus [7] = assay: Antiinflammatory activity in thioglycollate-induced mouse peritonitis model expressing human CCR2 assessed as inhibition of macrophage infiltration administered as po bid; format: functional
Method in brief: (§2)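 Acute inflammation model: peritonitis was induced with thioglycollate in mCCR2 knock-out/hCCR2 knock-in mice. Compound was given orally, and infiltration of macrophages into the peritoneum was measured.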

Mus musculus [8] = assay: Antiinflammatory activity in thioglycollate-induced mouse peritonitis model expressing human CCR2 assessed as inhibition of macrophage infiltration at 10 mg/kg, po bid relative to control; format: functional; method in brief: as §2
Mus musculus [9] = assay: Antiinflammatory activity in thioglycollate-induced mouse peritonitis model expressing human CCR2 assessed as inhibition of macrophage infiltration at 3 mg/kg, po bid relative to control; format: functional; method in brief: as §2
Mus musculus [10] = assay: Antiinflammatory activity in thioglycollate-induced mouse peritonitis model expressing human CCR2 assessed as inhibition of macrophage infiltration at 1 mg/kg, po bid relative to control; format: functional; method in brief: as §2
Mus musculus [11] = assay: Antiinflammatory activity in thioglycollate-induced mouse peritonitis model expressing human CCR2 assessed as inhibition of macrophage infiltration at 0.3 mg/kg, po bid relative to control; format: functional; method in brief: as §2
Cytochrome P450 2C9 = Cytochrome P450 2C9 (Homo sapiens, UniProt P11712); assay: Inhibition of human CYP2C9; format: ADME
Cytochrome P450 3A4 = Cytochrome P450 3A4 (Homo sapiens, UniProt P08684); assay: Inhibition of human CYP3A4; format: ADME
Cytochrome P450 2D6 = Cytochrome P450 2D6 (Homo sapiens, UniProt P10635); assay: Inhibition of human CYP2D6; format: ADME
Cytochrome P450 2C19 = Cytochrome P450 2C19 (Homo sapiens, UniProt P33261); assay: Inhibition of human CYP2C19; format: ADME
Cytochrome P450 1A2 = biological target: T1, Cytochrome P450 1A2 (Homo sapiens, UniProt P05177); assay: Inhibition of human CYP1A2; format: ADME
T1 sequence (P05177 whole entry): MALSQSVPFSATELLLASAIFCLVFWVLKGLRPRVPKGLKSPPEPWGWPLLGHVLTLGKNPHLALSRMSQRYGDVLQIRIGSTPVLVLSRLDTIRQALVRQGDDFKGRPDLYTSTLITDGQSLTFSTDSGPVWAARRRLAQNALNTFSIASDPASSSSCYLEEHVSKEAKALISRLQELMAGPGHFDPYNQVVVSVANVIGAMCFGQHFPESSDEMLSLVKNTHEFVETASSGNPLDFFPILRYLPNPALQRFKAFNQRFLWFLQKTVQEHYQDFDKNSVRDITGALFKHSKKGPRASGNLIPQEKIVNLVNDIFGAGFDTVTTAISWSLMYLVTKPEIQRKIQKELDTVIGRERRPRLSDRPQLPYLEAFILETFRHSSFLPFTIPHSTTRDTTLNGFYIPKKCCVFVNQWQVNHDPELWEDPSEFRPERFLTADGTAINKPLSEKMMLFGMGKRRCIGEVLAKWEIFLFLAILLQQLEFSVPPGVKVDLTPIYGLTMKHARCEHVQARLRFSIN

[12] = biological target: Voltage-gated inwardly rectifying potassium channel KCNH2 (Homo sapiens, UniProt Q12809); assay: Binding affinity to human ERG
Chain of Voltage-gated inwardly rectifying potassium channel KCNH2 (Q12809 whole entry): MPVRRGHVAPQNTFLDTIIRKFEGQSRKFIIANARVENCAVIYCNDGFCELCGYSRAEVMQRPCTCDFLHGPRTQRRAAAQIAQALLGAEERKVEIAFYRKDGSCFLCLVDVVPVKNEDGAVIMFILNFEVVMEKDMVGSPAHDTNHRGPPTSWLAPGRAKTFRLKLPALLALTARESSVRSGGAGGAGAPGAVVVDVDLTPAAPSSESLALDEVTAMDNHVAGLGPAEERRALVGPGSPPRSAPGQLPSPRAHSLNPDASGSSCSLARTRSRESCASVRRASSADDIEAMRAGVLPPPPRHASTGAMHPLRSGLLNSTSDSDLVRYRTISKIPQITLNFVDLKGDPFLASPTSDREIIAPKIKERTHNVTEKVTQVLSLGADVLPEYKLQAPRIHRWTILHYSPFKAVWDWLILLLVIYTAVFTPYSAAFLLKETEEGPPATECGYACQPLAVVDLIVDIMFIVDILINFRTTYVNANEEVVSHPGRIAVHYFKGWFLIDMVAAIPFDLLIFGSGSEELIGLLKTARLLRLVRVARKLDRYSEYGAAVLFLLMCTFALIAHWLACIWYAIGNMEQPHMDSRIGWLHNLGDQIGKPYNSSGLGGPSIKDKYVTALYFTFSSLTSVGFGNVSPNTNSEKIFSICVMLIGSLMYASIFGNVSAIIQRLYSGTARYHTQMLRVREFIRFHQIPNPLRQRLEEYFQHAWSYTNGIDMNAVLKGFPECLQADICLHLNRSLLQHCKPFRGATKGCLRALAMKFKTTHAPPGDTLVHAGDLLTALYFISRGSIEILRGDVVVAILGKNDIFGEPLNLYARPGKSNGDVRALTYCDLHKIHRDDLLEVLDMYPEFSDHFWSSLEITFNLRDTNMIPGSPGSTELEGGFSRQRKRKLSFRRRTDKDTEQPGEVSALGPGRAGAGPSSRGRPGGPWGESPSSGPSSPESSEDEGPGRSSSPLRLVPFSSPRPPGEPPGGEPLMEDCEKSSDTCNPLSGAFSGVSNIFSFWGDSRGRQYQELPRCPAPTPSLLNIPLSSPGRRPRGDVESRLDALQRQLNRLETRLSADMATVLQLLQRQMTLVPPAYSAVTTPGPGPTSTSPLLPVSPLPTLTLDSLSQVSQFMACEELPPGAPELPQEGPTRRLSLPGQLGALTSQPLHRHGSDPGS

Chain of C-C chemokine receptor type 2 (P41597 whole entry): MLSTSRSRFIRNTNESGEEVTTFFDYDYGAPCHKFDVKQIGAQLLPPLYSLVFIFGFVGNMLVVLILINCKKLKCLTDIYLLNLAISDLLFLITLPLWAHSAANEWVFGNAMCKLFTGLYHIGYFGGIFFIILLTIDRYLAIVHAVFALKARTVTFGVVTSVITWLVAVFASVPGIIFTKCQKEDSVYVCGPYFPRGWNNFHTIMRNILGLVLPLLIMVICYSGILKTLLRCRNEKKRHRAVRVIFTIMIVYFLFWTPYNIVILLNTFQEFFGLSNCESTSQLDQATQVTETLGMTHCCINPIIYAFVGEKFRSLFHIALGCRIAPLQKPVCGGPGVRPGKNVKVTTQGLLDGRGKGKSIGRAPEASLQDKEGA
Chain of Cytochrome P450 2C19 (P33261 whole entry): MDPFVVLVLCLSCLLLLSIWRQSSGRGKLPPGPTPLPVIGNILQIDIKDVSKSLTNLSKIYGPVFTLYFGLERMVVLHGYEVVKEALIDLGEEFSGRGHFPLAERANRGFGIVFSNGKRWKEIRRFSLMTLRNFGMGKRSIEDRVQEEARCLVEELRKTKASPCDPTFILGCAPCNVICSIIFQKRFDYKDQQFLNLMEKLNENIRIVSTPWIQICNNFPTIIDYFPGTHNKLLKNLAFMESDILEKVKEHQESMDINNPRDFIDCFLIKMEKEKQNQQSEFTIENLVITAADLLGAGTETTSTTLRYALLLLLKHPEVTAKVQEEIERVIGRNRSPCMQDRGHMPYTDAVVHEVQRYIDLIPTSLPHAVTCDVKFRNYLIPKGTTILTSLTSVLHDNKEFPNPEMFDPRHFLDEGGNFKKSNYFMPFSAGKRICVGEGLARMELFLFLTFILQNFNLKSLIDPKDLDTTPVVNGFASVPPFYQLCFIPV
Chain of Cytochrome P450 3A4 (P08684 whole entry): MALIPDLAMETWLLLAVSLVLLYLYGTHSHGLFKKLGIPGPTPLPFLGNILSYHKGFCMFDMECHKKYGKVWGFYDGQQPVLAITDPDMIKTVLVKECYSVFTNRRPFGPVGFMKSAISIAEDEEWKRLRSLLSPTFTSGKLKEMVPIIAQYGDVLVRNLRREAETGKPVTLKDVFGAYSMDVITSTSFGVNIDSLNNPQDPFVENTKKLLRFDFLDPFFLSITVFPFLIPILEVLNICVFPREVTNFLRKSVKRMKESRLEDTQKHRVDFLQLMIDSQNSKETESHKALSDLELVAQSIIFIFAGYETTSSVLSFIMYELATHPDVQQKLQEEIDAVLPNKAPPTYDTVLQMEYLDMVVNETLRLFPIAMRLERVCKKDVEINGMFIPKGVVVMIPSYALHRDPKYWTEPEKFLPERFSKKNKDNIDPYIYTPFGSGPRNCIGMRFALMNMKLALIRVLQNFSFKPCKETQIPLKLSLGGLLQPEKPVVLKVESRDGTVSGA
Chain of Cytochrome P450 2D6 (P10635 whole entry): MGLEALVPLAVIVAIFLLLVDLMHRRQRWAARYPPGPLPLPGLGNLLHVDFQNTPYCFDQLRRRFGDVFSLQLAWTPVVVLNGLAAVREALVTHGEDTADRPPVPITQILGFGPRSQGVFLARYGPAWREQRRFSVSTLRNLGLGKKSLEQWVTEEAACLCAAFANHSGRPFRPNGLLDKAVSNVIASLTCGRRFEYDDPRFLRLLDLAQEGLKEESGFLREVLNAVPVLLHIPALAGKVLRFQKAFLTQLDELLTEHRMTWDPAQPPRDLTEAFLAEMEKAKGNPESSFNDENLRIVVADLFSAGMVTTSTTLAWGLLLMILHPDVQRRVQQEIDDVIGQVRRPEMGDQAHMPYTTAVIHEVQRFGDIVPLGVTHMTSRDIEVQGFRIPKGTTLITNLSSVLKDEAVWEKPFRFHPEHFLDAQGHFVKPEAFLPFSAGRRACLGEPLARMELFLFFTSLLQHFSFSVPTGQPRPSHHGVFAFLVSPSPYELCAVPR
Chain of Cytochrome P450 2C9 (P11712 whole entry): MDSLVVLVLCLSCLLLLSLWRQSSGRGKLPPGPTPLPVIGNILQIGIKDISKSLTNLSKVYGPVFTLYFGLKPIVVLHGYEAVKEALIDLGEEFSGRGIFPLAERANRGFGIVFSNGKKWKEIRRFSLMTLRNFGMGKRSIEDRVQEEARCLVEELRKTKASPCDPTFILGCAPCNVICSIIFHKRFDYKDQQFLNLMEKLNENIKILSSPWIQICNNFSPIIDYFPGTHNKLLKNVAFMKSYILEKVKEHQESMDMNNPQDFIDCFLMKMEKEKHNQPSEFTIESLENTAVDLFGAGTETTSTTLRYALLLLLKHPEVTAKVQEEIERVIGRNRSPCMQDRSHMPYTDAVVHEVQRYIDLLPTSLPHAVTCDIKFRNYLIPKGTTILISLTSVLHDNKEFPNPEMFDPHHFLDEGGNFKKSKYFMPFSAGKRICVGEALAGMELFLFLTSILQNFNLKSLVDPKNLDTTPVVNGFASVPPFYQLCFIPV

Structure (SMILES) | IC50 [1] [µM] | IC50 [12] [µM] | also measured
COC1COCCC1N[C@@H]1C[C@H]2C[C@@H](N(C)C)C[C@@]2(C(=O)N2CCc3ncc(C(F)(F)F)cc3C2)C1 (stereo not given in full) | 0.247 |  | 
CO[C@@H]1COCC[C@@H]1N[C@@H]1C[C@H]2CCC[C@@]2(C(=O)N2CCc3ncc(C(F)(F)F)cc3C2)C1 |  |  | AUC [2]: 12100 ng·h/mL; bioavailability [3]: 100%; half-life [4]: 3.4 h; Vd [5]: 2.3 L/kg; clearance [6]: 15.2 mL/min/kg; ED50 (Mus musculus [7]): 0.1 mg/kg; inhibition in vivo at 10 mg/kg (Mus musculus [8]): 101%; inhibition in vivo at 3 mg/kg (Mus musculus [9]): 100%; inhibition in vivo at 1 mg/kg (Mus musculus [10]): 100%; inhibition in vivo at 0.3 mg/kg (Mus musculus [11]): 89%; IC50 (Cytochrome P450 2C9): > 10 µM; IC50 (Cytochrome P450 3A4): 7.5 µM; IC50 (Cytochrome P450 2D6): > 10 µM; IC50 (Cytochrome P450 2C19): > 10 µM; IC50 (Cytochrome P450 1A2): > 10 µM
CCC(CC)N[C@@H]1C[C@H]2CCC[C@@]2(C(=O)N2CCc3ncc(C(F)(F)F)cc3C2)C1 | 3.3 | > 50 | 
O=C(N1CCc2ncc(C(F)(F)F)cc2C1)[C@@]12CCC[C@@H]1C[C@@H](NC1CCCC1)C2 | 2.33 | 33.5 | 
O=C(N1CCc2ncc(C(F)(F)F)cc2C1)[C@@]12CCC[C@@H]1C[C@@H](NC1CCCCC1)C2 | 1.53 |  | 
O=C(N1CCc2ncc(C(F)(F)F)cc2C1)[C@@]12CCC[C@@H]1C[C@@H](NC1CCCCCC1)C2 | 0.699 |  | 
O=C(N1CCc2ncc(C(F)(F)F)cc2C1)[C@@]12CCC[C@@H]1C[C@@H](NC1CCSCC1)C2 | 0.874 | 23.1 | 
O=C(N1CCc2ncc(C(F)(F)F)cc2C1)[C@@]12CCC[C@@H]1C[C@@H](NC1CCS(=O)(=O)CC1)C2 | 3.56 |  | 
O=C(N1CCc2ncc(C(F)(F)F)cc2C1)[C@@]12CCC[C@@H]1C[C@@H](NC1CCOCC1)C2 | 0.125 | 25.7 | 
O=C(N1CCc2ncc(C(F)(F)F)cc2C1)[C@@]12CCC[C@@H]1C[C@@H](NCC1CCOCC1)C2 | > 25 | 47 | 
O=C(N[C@@H]1C[C@H]2CCC[C@@]2(C(=O)N2CCc3ncc(C(F)(F)F)cc3C2)C1)C1CCOCC1 | > 25 | > 50 | 
O=C(N1CCc2ncc(C(F)(F)F)cc2C1)[C@@]12CCCC[C@@H]1C[C@@H](NC1CCOCC1)C2 | 7.93 | 38.9 | 
COC1COCCC1N[C@@H]1C[C@H]2C[C@@H](OC)C[C@@]2(C(=O)N2CCc3ncc(C(F)(F)F)cc3C2)C1 (mixture of isomers) | 0.2 | > 50 | 
COC1COCCC1N[C@@H]1C[C@H]2C[C@H](N(C)C)C[C@@]2(C(=O)N2CCc3ncc(C(F)(F)F)cc3C2)C1 (mixture of isomers) | 8.09 |  | 
COC1COCCC1N[C@@H]1C[C@H]2CCC[C@@]2(C(=O)N2CCc3ccc(C#N)cc3C2)C1 (mixture of isomers) | 1.8 |  | 
COC1COCCC1N[C@@H]1C[C@H]2CCC[C@@]2(C(=O)N2CCc3ccc(OC(F)(F)F)cc3C2)C1 (mixture of isomers) | 0.016 |  | 
COC1COCCC1N[C@@H]1C[C@H]2CC(F)(F)C[C@@]2(C(=O)N2CCc3ncc(C(F)(F)F)cc3C2)C1 (mixture of isomers) | 0.095 | > 50 | 
COC1COCCC1N[C@@H]1C[C@H]2C[C@H](F)C[C@@]2(C(=O)N2CCc3ncc(C(F)(F)F)cc3C2)C1 (mixture of isomers) | 0.023 |  | 
COC1COCCC1N[C@@H]1C[C@H]2C[C@@H](F)C[C@@]2(C(=O)N2CCc3ncc(C(F)(F)F)cc3C2)C1 (mixture of isomers) | 0.15 |  | 
COC1COCCC1N[C@@H]1C[C@H]2C[C@H](Cl)C[C@@]2(C(=O)N2CCc3ncc(C(F)(F)F)cc3C2)C1 (mixture of isomers) | 0.02 | > 50 | 

Structure (SMILES) | IC50 [1] [µM] | IC50 [12] [µM] | also measured
COC1COCCC1N[C@@H]1C[C@H]2C[C@@H](Cl)C[C@@]2(C(=O)N2CCc3ncc(C(F)(F)F)cc3C2)C1 (mixture of isomers) | 0.045 | > 50 | 
COC1COCCC1N[C@@H]1C[C@H]2C[C@H](C(F)(F)F)C[C@@]2(C(=O)N2CCc3ncc(C(F)(F)F)cc3C2)C1 (mixture of isomers) | 1.26 |  | 
COC1COCCC1N[C@@H]1C[C@H]2C[C@@H](C(F)(F)F)C[C@@]2(C(=O)N2CCc3ncc(C(F)(F)F)cc3C2)C1 (mixture of isomers) | 0.263 |  | 
COC1COCCC1N[C@@H]1C[C@H]2C[C@H](C(N)=O)C[C@@]2(C(=O)N2CCc3ncc(C(F)(F)F)cc3C2)C1 (mixture of isomers) | 0.088 |  | 
COC1COCCC1N[C@@H]1C[C@H]2C[C@@H](C(N)=O)C[C@@]2(C(=O)N2CCc3ncc(C(F)(F)F)cc3C2)C1 (mixture of isomers) | 0.13 |  | 
COC1COCCC1N[C@@H]1C[C@H]2C[C@H](O)C[C@@]2(C(=O)N2CCc3ncc(C(F)(F)F)cc3C2)C1 (mixture of isomers) | 0.059 | > 50 | 
COC1COCCC1N[C@@H]1C[C@H]2C[C@@H](O)C[C@@]2(C(=O)N2CCc3ncc(C(F)(F)F)cc3C2)C1 (mixture of isomers) | 0.058 | > 50 | 
COC1COCCC1N[C@@H]1C[C@H]2C[C@H](OC)C[C@@]2(C(=O)N2CCc3ncc(C(F)(F)F)cc3C2)C1 (mixture of isomers) | 0.21 | > 50 | 
COC1COCCC1N[C@@H]1C[C@H]2CCC[C@@]2(C(=O)N2CCc3ncccc3C2)C1 (mixture of isomers) | > 25 |  | 
COC1COCCC1N[C@@H]1C[C@H]2CCC[C@@]2(C(=O)N2CCc3ncc(Cl)cc3C2)C1 (mixture of isomers) | 1.1 |  | 
COC1COCCC1N[C@@H]1C[C@H]2CCC[C@@]2(C(=O)N2CCc3ncc(Br)cc3C2)C1 (mixture of isomers) | 0.2 |  | 
COC1COCCC1N[C@@H]1C[C@H]2CCC[C@@]2(C(=O)N2CCc3ncc([N+](=O)[O-])cc3C2)C1 (mixture of isomers) | 1.5 |  | 
COc1cnc2c(c1)CN(C(=O)[C@@]13CCC[C@@H]1C[C@@H](NC1CCOCC1OC)C3)CC2 (mixture of isomers) | > 25 |  | 
COC1COCCC1N[C@@H]1C[C@H]2CCC[C@@]2(C(=O)N2CCc3ncc(OC(C)C)cc3C2)C1 (mixture of isomers) | 5.6 |  | 
COC1COCCC1N[C@@H]1C[C@H]2CCC[C@@]2(C(=O)N2CCc3ccc(F)cc3C2)C1 (mixture of isomers) | 4.4 |  | 
COC1COCCC1N[C@@H]1C[C@H]2CCC[C@@]2(C(=O)N2CCc3ccc(Cl)cc3C2)C1 (mixture of isomers) | 0.4 | 42.4 | 
COC1COCCC1N[C@@H]1C[C@H]2CCC[C@@]2(C(=O)N2CCc3ccc(Br)cc3C2)C1 (mixture of isomers) | 0.29 | 20.3 | 
COC1COCCC1N[C@@H]1C[C@H]2CCC[C@@]2(C(=O)N2CCc3ccc(C(F)(F)F)cc3C2)C1 (mixture of isomers) | 0.034 | 27.6 | 
COC1COCCC1N[C@@H]1C[C@H]2CCCC[C@@]2(C(=O)N2CCc3ncc(C(F)(F)F)cc3C2)C1 (mixture of isomers) | 1.07 |  | 
